PREPL inh – human PREPL enzyme inhibition; Q4J6C6; recombinant PREPL, fluorescence polarization activity-based probe; inhibition, % at 5.96 µM; actives 0.68% (n = 320,000)
MC4R antag cAMP – human MC4R antagonism in cAMP assay; inhibition, % at 6.5 µM; MC4R-expressing cells, MTII-stimulated cAMP, LANCE TR-FRET; actives 0.48% (n = 360,000); P32245;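 active = inhibition above its plate's cutoff, the mean of tested wells on that plate plus 3 SD, cut at about 29% in these data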
Target sequence (P32245 whole entry, looked up): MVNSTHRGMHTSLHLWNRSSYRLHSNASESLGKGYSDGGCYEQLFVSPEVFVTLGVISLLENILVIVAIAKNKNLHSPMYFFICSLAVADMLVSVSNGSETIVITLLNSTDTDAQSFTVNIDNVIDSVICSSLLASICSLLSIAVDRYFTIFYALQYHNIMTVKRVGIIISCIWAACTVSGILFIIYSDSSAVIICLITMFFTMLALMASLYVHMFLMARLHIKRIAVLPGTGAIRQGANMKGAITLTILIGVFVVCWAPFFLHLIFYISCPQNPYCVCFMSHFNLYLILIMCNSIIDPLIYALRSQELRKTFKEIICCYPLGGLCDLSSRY
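System: U2OS-MC4R stable cell line; Technique: Eu-cAMP/anti-cAMP TR-FRET, emission 671 nm; Repeats: single well per compound; Also added: Melanotan II; Dosing: one concentration, 6.5 µM nominal; Schedule: 30-min compound, 1-h challenge, 1-h detection, room temperature.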
MC4R barr agon – human MC4R agonism via beta-arrestin | P32245 | U2OS MC4R beta-arrestin complementation, luminescence; percent of melanotan II response, DMSO zero | activation, % at 8.9 µM | actives 0.98% (n = 360,000) | AID 540308;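 active = activation above a per-plate cutoff, the mean activation of sample wells on that plate plus 3 SD, cut at about 8% in these data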
Hep lipid drop – hepatic lipid droplet formation modulation; AML12 mouse hepatocytes, oleate lipid droplets, BODIPY imaging; inhibition, % at 6.5 µM; actives 0.4% (n = 240,000);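 active = lipid droplet intensity inhibited by at least 50%, with more than 500 cells counted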
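Assay system: AML12 mouse liver cells | Compound dosing: One dose, 6.5 µM compound | Read-out basis: Droplet intensity reduction, % inhibition | Measured by: Fluorescence imaging, 20x objective, two fields per well | Schedule: Overnight treatment with compound plus oleate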
HTR2A ag – activates the mouse 5-HT2A serotonin receptor | actives 0.66% (n = 360,000) | CHO-K1 mHTR2A beta-arrestin complementation, luminescence; percent of 30 µM serotonin response | activation, % at 7.6 µM;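 active = activation above a run cutoff, the mean activation of all tested compounds plus 3 SD, cut at about 14% in these data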
NTR1 agonist – agonists of human neurotensin receptor NTR1; AID 493036; activation, % at 20 µM; actives 0.17% (n = 330,000); P30989; NTR1-U2OS beta-arrestin-GFP spot imaging, agonist mode;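 active = activation at or above 40% of the spot to cytoplasm intensity ratio, with at least 20 cells analyzed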
PREPL inh cf – confirmation of human PREPL enzyme inhibitors; shares compounds with PREPL inh; recombinant PREPL, fluorescence polarization activity probe; inhibition, % at 5.96 µM; actives 67% (n = 2,000); AID 2803
Each line names hits and unclear results; the compound was inactive in the other large screens (follow-up assays come after a bar, where shown). Rows were chosen to be rich in hits. Some 2.7% of all compounds tested hit in one or more screens of this group. Rule as the data show it, unless noted: active = inhibition above about 43%; inactive = the rest.

COc1cccc(CN2CC(O)=C(c3nc(-c4ccc(Cl)cc4)cs3)C2=N)c1	none
Nc1c(N2CCN(c3ccccc3)CC2)c2ccccc2oc1=O	PREPL inh 51 (no result: Hep lipid drop) | PREPL inh cf inactive
Cc1cc(C(=O)NC(C)CCc2ccccc2)ccc1[N+](=O)[O-] (configuration not stated)	none
O=C(c1ccco1)N1CCN(Cc2c(F)cccc2Cl)CC1	none
COCCCNC(=O)/C(C#N)=C/c1c(N2CCN(c3ccc(OC)cc3)CC2)nc2c(C)cccn2c1=O	PREPL inh 51 | PREPL inh cf 52
Cc1ccc(-n2c(SCC(=O)N(C)C3CCS(=O)(=O)C3)nc3ccccc3c2=O)c(C)c1 (configuration not stated)	PREPL inh 53 (no result: Hep lipid drop) | PREPL inh cf inactive
O=C(COC(=O)c1ccc([N+](=O)[O-])s1)NC(=O)NCc1ccccc1	none
COc1ccc(C(CNC(=O)c2cccc(NS(=O)(=O)c3ccc(C)c(F)c3)c2)N2CCOCC2)cc1 (configuration not stated)	none (no result: Hep lipid drop)
Cc1cccc(OCC(=O)Nc2ccc(N3CCN(C(=O)c4ccccc4)CC3)cc2)c1C	PREPL inh 53 | PREPL inh cf 54
Cc1ccc(C)c(-c2nn(-c3cc(N4CCN(CCO)CC4)ccc3[N+](=O)[O-])c(=O)c3ccccc23)c1	PREPL inh 62 (no result: Hep lipid drop) | PREPL inh cf 57
CCOC(=O)N1CCC(N2CCCC(CO)(Cc3ccccc3C)C2)CC1 (configuration not stated)	none
CCCCc1c(-c2ccc(F)cc2)ncn1CCc1ccccc1OC	none (no result: PREPL inh, MC4R antag cAMP, MC4R barr agon, Hep lipid drop, NTR1 agonist)
Cn1c(-c2cccc([N+](=O)[O-])c2)cnc1NCc1cccc([N+](=O)[O-])c1	none
COc1ccc(OC)c(-c2c3cc(O)c(=O)cc-3oc3cc(O)c(O)cc23)c1	PREPL inh 78 (no result: NTR1 agonist) | PREPL inh cf 77
CCOc1ccc(C=NNc2ccc(S(=O)(=O)Nc3ccccc3C(=O)O)cc2[N+](=O)[O-])cc1	PREPL inh 65 (no result: Hep lipid drop) | PREPL inh cf 69
O=C(c1ccc(Br)s1)N1CCN(Cc2ccc3c(c2)OCO3)CC1	none
COc1cccc(C2C(C(=O)Nc3nc4ccccc4s3)=C(C)NC3=C2C(=O)CC(C)(C)C3)c1OC (configuration not stated)	none (no result: Hep lipid drop)
CCC[C@H]1CC(=O)C=C(c2ccsc2)ON1C(=O)OC(C)(C)C	none (no result: PREPL inh, Hep lipid drop, NTR1 agonist)
CCc1c(C)nc2cc(-c3ccc(OC)c(OC)c3)nn2c1N1CCCC1	PREPL inh 45 (no result: Hep lipid drop) | PREPL inh cf inactive
CCC(=O)N1CCN(c2ccc(NC(=O)COc3cccc(C)c3C)cc2)CC1	PREPL inh 53 | PREPL inh cf 56
CC(C)N=c1cc2n(-c3ccc(Cl)cc3)c3ccccc3nc-2cc1Nc1ccc(Cl)cc1	PREPL inh 45 (no result: Hep lipid drop) | PREPL inh cf 48
CC1CCCCN1Cc1c(O)ccc2c(=O)c(-c3nc4ccccc4s3)c(N)oc12 (configuration not stated)	PREPL inh 51 | PREPL inh cf 51
COc1ccc2cc1Oc1ccc(cc1)CC1c3c(cc(OC)c4c3Oc3cc5c(cc3O4)CCNC5C2)CCN1C (configuration not stated)	PREPL inh 51, MC4R barr agon 45 | PREPL inh cf 52
COc1ccc(N2CC(O)=C(c3nc(-c4ccc(F)cc4)cs3)C2=N)cc1OC	none
CCCCN1CC(O)=C(c2nc(-c3ccc(Cl)cc3)cs2)C1=N	none
Cc1ccc(CNc2ccc(N3CCOCC3)cc2)cc1	PREPL inh 44 (no result: Hep lipid drop) | PREPL inh cf inactive
Cc1nn(-c2ccccc2C(=O)O)c(=O)c2ccccc12	none
Nc1ccccc1N=Nc1ccccc1N	PREPL inh 50 | PREPL inh cf 43
COc1ccc(/C=C/c2nc3ccccc3n2Cc2ccccc2OC)cc1	PREPL inh 49 | PREPL inh cf 47
